CHO-K1 Ca antag = M1 antagonist counterscreen hit in parental CHO-K1 cells; 360,000 compounds, 0.6% hits; ATP-induced calcium, Fluo-8 fluorescence; AID 602250; inhibition, % at 3 µM;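 active = inhibition above a per-plate cutoff, the plate's mean sample inhibition plus 3 SD, cut at about 24% in these data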
CHO parental Ca = counter-screen for OX1R antagonists: effect in parental CHO cells. AID 463079. parental CHO-K1, ATP-induced calcium, Fluo-8 fluorescence. 330,000 compounds, 0.63% hits. inhibition, % at 5.6 µM;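 active = inhibition above that plate's mean sample inhibition plus 3 SD, cut at about 26% in these data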
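test system = CHO parental line | reagent = ATP stimulus | measured by = intracellular calcium via Fluo-8 no-wash fluorescent dye | control set = ATP and no-ATP DMSO wells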
M1 ag parental = nonselective activator or artifact in parental CHO-K1 cells; 360,000 compounds, 0.48% hits; activation, % at 3 µM; Fluo-8 calcium fluorescence; scaled to maximal ATP response, vehicle zero; in the data active = activation above about 15%;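 also: untransfected CHO-K1 host cells lacking M1 receptor as counterscreen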
M1 PAM parental = M1 PAM counterscreen hit in parental CHO-K1 cells. ATP EC20, Fluo-8 calcium fluorescence; 0% at ATP EC20, 100% at ATP max. activation, % at 3 µM. 360,000 compounds, 0.02% hits;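 active = activation above the run cutoff, the mean activation of all test compounds plus 3 SD, cut at about 40% in these data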;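 also: peak over basal fluorescence ratio in a 140 s read after ATP addition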
OX1R antag-1 = human HCRTR1 antagonism. CHO/OX1R cells, Fluo-8 calcium fluorescence, orexin A. 330,000 compounds, 0.43% hits. inhibition, % at 5 µM. AID 434989;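 active = inhibition above its plate's threshold, mean inhibition of all tested compounds on the plate plus 3 SD, cut at about 37% in these data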
Target sequence (O43613 whole entry, looked up): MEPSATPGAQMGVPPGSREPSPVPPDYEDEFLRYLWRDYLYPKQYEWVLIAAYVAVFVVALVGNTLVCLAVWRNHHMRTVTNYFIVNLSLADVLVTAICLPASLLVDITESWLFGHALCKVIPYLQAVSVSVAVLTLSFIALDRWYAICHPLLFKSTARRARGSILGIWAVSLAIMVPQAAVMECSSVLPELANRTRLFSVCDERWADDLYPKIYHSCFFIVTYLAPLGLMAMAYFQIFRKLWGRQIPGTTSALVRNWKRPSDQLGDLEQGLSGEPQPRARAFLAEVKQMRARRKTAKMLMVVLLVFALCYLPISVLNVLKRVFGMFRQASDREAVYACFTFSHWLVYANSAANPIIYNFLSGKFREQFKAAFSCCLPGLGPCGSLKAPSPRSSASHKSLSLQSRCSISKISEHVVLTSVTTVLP
OX1R antag-2 = blocks the human orexin 1 receptor; O43613; OX1R-expressing cells, FRET antagonist read-out; inhibition, % at 6.6 µM; 330,000 compounds, 1.8% hits; AID 485270; in the data active = inhibition mostly above about 38%, no sharp cut-off; inactive = mostly below about 40%
Numbers stand for hits; - = inactive; . = no result shown. Hits are enriched below; roughly 2.9% of the tested compounds scored in any of these assays.

SMILES	CHO-K1 Ca antag	CHO parental Ca	M1 ag parental	M1 PAM parental	OX1R antag-1	OX1R antag-2
O=Cc1c(Sc2ccccc2)nc2ccccn2c1=O	-	-	-	-	-	-
COCCNC(=O)/C(C#N)=C1\N=C(NC(=O)c2cccs2)c2ccccc21	-	-	-	-	-	42
O=C(c1cccc(Cl)c1)N1CCN(Cc2ccncc2)CC1	24.8	.	-	-	.	.
O=C(Nc1ccc(Cl)cn1)C1CCCN1S(=O)(=O)c1cccc2ccccc12 (stereo not drawn)	-	-	-	-	-	64
CN(CC(=O)N1CCc2ccccc21)S(=O)(=O)c1cccc2cccnc12	-	-	-	-	-	60
Cc1cc(C(=O)COc2ccc(C#N)cc2)c(C)n1-c1ccc2c(c1)OCO2	32	-	-	-	-	-
Cc1cccn2c(=O)c3cc(C(=O)NC4CCCCC4)c(=N)n(CCN4CCOCC4)c3nc12	-	-	-	-	-	63
Cc1ccc(C)c(S(=O)(=O)N2CCCCC2CCNC(=O)C(=O)NCc2ccncc2)c1 (stereo not drawn)	-	-	-	-	-	-
CC(=O)Nc1sc(C)c(C)c1C(=O)OCC(=O)Nc1ccccc1	-	-	-	-	-	-
COc1ccc(CNC(=O)c2cc3c(C)nc4ccccc4c3o2)c(OC)c1	-	57	-	-	-	56
COC(=O)C(NC(=O)CCC(=O)N[C@@H](C(=O)OC)c1ccccc1)c1ccccc1 (stereo partly drawn)	-	-	-	-	-	-
CCN(CC)S(=O)(=O)c1ccc(Oc2ccc(S(=O)(=O)N(CC)CC)cc2)cc1	-	58	-	-	-	-
CCC(NC(=O)c1cc(COc2ccc(F)cc2Cl)on1)c1ccncc1 (stereo not drawn)	-	.	-	-	.	.
Cc1cccc(C(=O)NNC(=O)c2ccc(NC(=O)C(C)(C)C)cc2)c1	-	-	-	-	-	-
Cn1c(=O)c(NC2CCCCC2)c2c3c(cccc31)C(=O)c1ccccc1-2	-	.	16	-	.	.
Cc1ccc(S(=O)(=O)Nc2c(C(=O)O)[nH]c3ccccc23)c(C)c1	-	-	-	-	-	-
COCCOc1nc2c(c(=O)n(C)c(=O)n2C)n1Cc1cccc(OC)c1	-	45	-	-	-	-
COc1ccc(CCNC(=O)CCc2ccc(S(=O)(=O)NC(C)C)cc2)cc1OC	-	-	-	-	-	-
COCCN(CC(=O)Nc1cccc(C)c1C)C(=O)CN1C(=O)NC2(CCCCC2)C1=O	-	-	-	-	-	-
CC(Oc1ccc(Br)cc1)C(=O)N(Cc1ccccc1)c1c(N)n(Cc2ccccc2)c(=O)[nH]c1=O (stereo not drawn)	-	.	-	-	.	.
Cc1ccc(N2C(=O)c3cccc4c([N+](=O)[O-])ccc(c34)C2=O)c2cccnc12	-	-	-	-	-	-
COc1ccccc1N1CCN(C(=O)C2CCN(S(=O)(=O)c3ccc4c(c3)CC(C)N4C(=O)C3CC3)CC2)CC1 (stereo not drawn)	-	-	-	-	-	-
Cc1ccc(S(=O)(=O)CC(c2ccccc2)N2CCCCC2)cc1 (stereo not drawn)	27	-	-	-	-	-
COc1ccccc1NS(=O)(=O)c1ccc(C(=O)N2CC(C)OC(C)C2)cc1 (stereo not drawn)	-	-	-	-	-	-
O=C(N/N=C/c1ccc(-c2ccc(Br)cc2)o1)c1ccc2c(c1)OCO2	-	-	-	-	-	36
SMILES	CHO-K1 Ca antag	CHO parental Ca	M1 ag parental	M1 PAM parental	OX1R antag-1	OX1R antag-2
O=C(Nc1ccc(-c2ccccc2)cc1)c1ccc2c(c1)S(=O)(=O)c1ccccc1C2=O	-	-	-	-	-	-
Cc1ccc(-c2csc(NC(=O)c3c(C)noc3C)n2)cc1C	-	-	-	-	-	32.2
Cc1cc(N2CCCC2)c(F)cc1/C=C\[N+](=O)[O-]	28.1	.	25.0	-	.	.
CC1Cc2ccccc2N1C(=O)Cn1cnc2c1c(=O)n(C)c(=O)n2C (stereo not drawn)	-	-	-	-	-	-
O=c1cc(-c2ccccc2)nc(/C=C/c2ccccc2)[nH]1	-	-	17	-	-	-
NC(=O)c1ccc(Oc2ncc(C(F)(F)F)cc2Cl)cc1	-	-	15.5	-	-	-
CCCCC#Cc1ccc(C(=O)NNC(=O)Nc2ccccc2)o1	-	35	-	-	-	-
